{"data": "Measurements gathered from unrelated publications", "RPS6KA5": "Ribosomal protein S6 kinase alpha-5 (RPS6KA5, Homo sapiens, UniProt O75582)", "RPS6KA5 N-terminal kinase domain": "Ribosomal protein S6 kinase alpha-5, N-terminal kinase domain (RPS6KA5, Homo sapiens, UniProt O75582)", "RPS6KA5 C-terminal kinase domain": "Ribosomal protein S6 kinase alpha-5, C-terminal kinase domain (RPS6KA5, Homo sapiens, UniProt O75582)", "note": "Lines come from different studies, so protocols differ."}
{"SMILES": "O=C1Nc2ccc(Cl)cc2C1=Cc1cc(Cl)c(O)c(Cl)c1", "target": "RPS6KA5", "test": "cell-free assay", "conditions": "0.5 µM", "endpoint": "remaining signal", "value": "86.1%"}
{"SMILES": "CCCOc1ccc(OC)c(F)c1C(=O)c1ccc(C(=O)N[C@@H]2CNC[C@H]2NC(=O)c2ccc3[nH]ncc3c2)cc1", "target": "RPS6KA5", "test": "enzyme activity, inhibitor", "conditions": "10 µM", "endpoint": "remaining activity", "value": "2%"}
{"SMILES": "CC1=C(C#N)C(c2ccc3c(c2)c(NC(=O)c2ccccc2C)nn3C)C(C#N)=C(C)N1", "target": "RPS6KA5 N-terminal kinase domain", "test": "cell-free assay, competition with immobilised ligand", "conditions": "1 µM", "endpoint": "remaining binding", "value": "91%"}
{"SMILES": "COc1cc2ncnc(Nc3ccc(Oc4ccccc4)c(C)c3C)c2cc1OC", "target": "RPS6KA5", "test": "enzyme activity, inhibitor", "conditions": "1 µM", "endpoint": "inhibition", "value": "2%"}
{"SMILES": "N[C@H]1CCN(c2nccc(-c3cnn4ncccc34)n2)C1", "target": "RPS6KA5 C-terminal kinase domain", "test": "binding, competition with immobilised ligand", "conditions": "1 µM", "endpoint": "remaining binding", "value": "100%"}
{"SMILES": "COc1cc2c(N3CCN(C(=O)Nc4ccc(OC(C)C)cc4)CC3)ncnc2cc1OCCCN1CCCCC1", "target": "RPS6KA5", "test": "cell-free assay", "conditions": "0.5 µM", "endpoint": "remaining signal", "value": "109%"}
{"SMILES": "Cc1ccc(C(=O)Nc2ccc(CN3CCN(C)CC3)c(C(F)(F)F)c2)cc1C#Cc1cnc2cccnn12", "target": "RPS6KA5", "test": "enzyme activity, inhibitor", "conditions": "23.5 nM", "endpoint": "remaining activity", "value": "92%"}
{"SMILES": "Oc1ccc(-c2nc(-c3ccncc3)c(-c3ccc(F)cc3)[nH]2)cc1", "target": "RPS6KA5", "test": "cell-free assay", "conditions": "0.5 µM", "endpoint": "remaining signal", "value": "107%"}
{"SMILES": "CNC(=O)c1ccc(Nc2ncc(C(F)(F)F)c(NCc3nccnc3N(C)S(C)(=O)=O)n2)cc1", "target": "RPS6KA5 N-terminal kinase domain", "test": "cell-free assay, competition with immobilised ligand", "conditions": "0.1 µM", "endpoint": "remaining binding", "value": "81%"}
{"SMILES": "CN(c1ncccc1CNc1nc(Nc2ccc3c(c2)CC(=O)N3)ncc1C(F)(F)F)S(C)(=O)=O", "target": "RPS6KA5", "test": "enzyme activity, inhibitor", "conditions": "1 µM", "endpoint": "inhibition", "value": "31.9%"}
{"SMILES": "CCC(=N\\O)/C(C)=C/c1ccc(F)cc1", "target": "RPS6KA5 N-terminal kinase domain", "test": "cell-free assay, competition with immobilised ligand", "conditions": "1 µM", "endpoint": "remaining binding", "value": "100%"}
{"SMILES": "Cc1ccc(Nc2nccc(N(C)c3ccc4c(C)n(C)nc4c3)n2)cc1S(N)(=O)=O", "target": "RPS6KA5", "test": "enzyme activity, inhibitor", "conditions": "0.3 µM", "endpoint": "inhibition", "value": "6%"}
{"SMILES": "CNc1cccc2cc(C(=O)Nc3ccc(C(=O)O)cc3)c(=O)[nH]c12", "target": "RPS6KA5", "test": "enzyme activity, inhibitor", "conditions": "10 µM", "endpoint": "inhibition", "value": "-7.3%"}
{"SMILES": "Nc1ncnc2occ(-c3ccc(NC(=O)Nc4cc(C(F)(F)F)ccc4F)cc3)c12", "target": "RPS6KA5 N-terminal kinase domain", "test": "cell-free assay, inhibitor", "conditions": "20 µM", "endpoint": "remaining signal", "value": "2.2%"}
{"SMILES": "O=C(NS(=O)(=O)c1ccc(NCC2CCOCC2)c([N+](=O)[O-])c1)c1ccc(N2CCN(Cc3ccc(C(F)(F)F)cc3-c3ccc(Cl)cc3)CC2)cc1Oc1cnc2[nH]ccc2c1", "target": "RPS6KA5 N-terminal kinase domain", "test": "cell-free assay, competition with immobilised ligand", "conditions": "1 µM", "endpoint": "remaining binding", "value": "97%"}
{"SMILES": "COc1cc(Nc2cnc(C#N)c(O[C@H](C)CN(C)C)n2)ncc1-c1cnn(C)c1", "target": "RPS6KA5", "test": "enzyme activity, inhibitor, radiometric", "conditions": "10 µM", "endpoint": "remaining activity", "value": "41%"}
{"SMILES": "Oc1cccc(-c2nc(N3CCOCC3)c3oc4ncccc4c3n2)c1", "target": "RPS6KA5", "test": "enzyme activity, inhibitor", "conditions": "10 µM", "endpoint": "remaining activity", "value": "105%"}
{"SMILES": "CN(C)c1ncc(F)c(-c2cnn3ncccc23)n1", "target": "RPS6KA5 C-terminal kinase domain", "test": "binding, competition with immobilised ligand", "conditions": "1 µM", "endpoint": "remaining binding", "value": "89%"}
{"SMILES": "CNCc1ccc(-c2cc(-c3nc(-c4ccc(S(=O)(=O)C(C)C)cc4)cnc3N)on2)cc1", "target": "RPS6KA5", "test": "enzyme activity, inhibitor", "conditions": "2 µM", "endpoint": "inhibition", "value": "0%"}
{"SMILES": "Cc1nc(C2CCN(C(=O)c3ccc(OC(F)(F)F)cc3N)CC2)c2ncc(N3CCN(C)CC3)cc2n1", "target": "RPS6KA5 N-terminal kinase domain", "test": "cell-free assay, competition with immobilised ligand", "conditions": "1 µM", "endpoint": "remaining binding", "value": "100%"}
{"SMILES": "CCCS(=O)(=O)Nc1ccc(F)c(C(=O)c2c[nH]c3ncc(-c4ccc(Cl)cc4)cc23)c1F", "target": "RPS6KA5", "test": "enzyme activity, inhibitor", "conditions": "1 µM", "endpoint": "inhibition", "value": "< 10%"}
{"SMILES": "O=C(Nc1cnn(-c2csc(C(=O)NC3COC3)c2)c1)Nc1ccccc1Cl", "target": "RPS6KA5", "test": "enzyme activity, inhibitor", "conditions": "5 µM", "endpoint": "remaining activity", "value": "89.5%"}
{"SMILES": "CNC(=O)c1cc(Oc2ccc(NC(=O)Nc3ccc(Cl)c(C(F)(F)F)c3)cc2)ccn1", "target": "RPS6KA5", "test": "enzyme activity, inhibitor", "conditions": "0.3 µM", "endpoint": "inhibition", "value": "-5%"}
{"SMILES": "Cc1ccc(C(=O)NCc2ccsc2)cc1C#Cc1cn(C(C)C)c2ncnc(N)c12", "target": "RPS6KA5", "test": "enzyme activity, inhibitor", "conditions": "1 µM", "endpoint": "activity vs control", "value": "104%"}
{"SMILES": "COc1ccc2cc(OCC3(C(=O)O)CN(C(=O)c4ccc(F)cc4)C3)ccc2c1", "target": "RPS6KA5 N-terminal kinase domain", "test": "cell-free assay, competition with immobilised ligand", "conditions": "1 µM", "endpoint": "remaining binding", "value": "100%"}
{"SMILES": "CC(C)(C)C(=O)c1sc(NC2CCCCC2)nc1N", "target": "RPS6KA5", "test": "enzyme activity, inhibitor", "conditions": "10 µM", "endpoint": "remaining activity", "value": "102%"}
{"SMILES": "O=C1NC(=O)c2cc(Nc3ccc(F)cc3)c(Nc3ccc(F)cc3)cc21", "target": "RPS6KA5", "test": "cell-free assay", "conditions": "0.5 µM", "endpoint": "remaining signal", "value": "93.6%"}
{"SMILES": "Cc1cc(NC(=O)c2cccc3cc(-c4cccc5[nH]nc(N)c45)ccc23)ccc1F", "target": "RPS6KA5", "test": "enzyme activity, inhibitor", "conditions": "0.1 µM", "endpoint": "activity vs control", "value": "94%"}
{"SMILES": "CCN(CC)c1ccc(C2=NNC(=O)CC2C)cc1[N+](=O)[O-] (stereo not drawn)", "target": "RPS6KA5", "test": "enzyme activity, inhibitor", "conditions": "10 µM", "endpoint": "remaining activity", "value": "83%"}
{"SMILES": "C[C@H]1CCN(c2nccc(-c3cnn4ncccc34)n2)C1", "target": "RPS6KA5 C-terminal kinase domain", "test": "binding, competition with immobilised ligand", "conditions": "1 µM", "endpoint": "remaining binding", "value": "100%"}
{"SMILES": "CCS(=O)(=O)c1cc2cc(C[C@](O)(CC(C)(C)c3ccc(F)cc3C(N)=O)C(F)(F)F)[nH]c2cn1", "target": "RPS6KA5 C-terminal kinase domain", "test": "cell-free assay, competition with immobilised ligand", "conditions": "1 µM", "endpoint": "remaining binding", "value": "100%"}
{"SMILES": "CCN(CC)CCNC(=O)c1c(C)[nH]c(/C=C2\\C(=O)Nc3ccc(F)cc32)c1C", "target": "RPS6KA5", "test": "cell-free assay", "conditions": "0.5 µM", "endpoint": "remaining signal", "value": "60.1%"}
{"SMILES": "O=C(O)[C@@H]1[C@@H](Cn2nnc3ccccc3c2=O)CC[C@H]1C(=O)c1ccc(OCCC2CCOCC2)cc1", "target": "RPS6KA5 N-terminal kinase domain", "test": "cell-free assay, competition with immobilised ligand", "conditions": "1 µM", "endpoint": "remaining binding", "value": "100%"}
{"SMILES": "CC1CCCN1c1nccc(-c2cnn3ncccc23)n1 (stereo not drawn)", "target": "RPS6KA5 N-terminal kinase domain", "test": "binding, competition with immobilised ligand", "conditions": "1 µM", "endpoint": "remaining binding", "value": "100%"}
{"SMILES": "CC(C)(C)c1nc2c(s1)c1nc(N)ncc1c1ccc(NS(=O)(=O)c3c(F)cccc3F)c(F)c12", "target": "RPS6KA5", "test": "enzyme activity, inhibitor, radiometric", "conditions": "1 µM", "endpoint": "remaining activity", "value": "95%"}
{"SMILES": "Cc1ccc(NC(=O)c2ccc(C)c(C(F)(F)F)c2)cc1C#Cc1nn(C2CCC(O)CC2)c2ncnc(N)c12 (stereo not drawn)", "target": "RPS6KA5", "test": "cell-free assay", "conditions": "10 µM", "endpoint": "remaining signal", "value": "95%"}
